Bioassay records (PubChem)
thrombin 1536 = blocks human thrombin protease activity; 220,000 compounds, 0.26% hits; alpha-thrombin, Boc-VPR-AMC fluorogenic substrate cleavage; inhibition, % at 5 µM;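 active = inhibition at or above 40%; inactive = inhibition below 40%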;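 also: 0% = enzyme with no compound and 100% = wells without enzyme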
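System: human alpha-thrombin protein; Compound dosing: one concentration per compound, 5 µM, with 0.2% DMSO; Timing: reaction at room temperature; Technique: AMC fluorescence, 355/460 nm; Controls: enzyme without compound as high, wells lacking enzyme as low.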
FXIa inh = factor XIa (human) inhibition; 220,000 compounds, 0.14% hits; purified FXIa, Boc-Glu-Ala-Arg-AMC fluorogenic substrate; inhibition, % at 5 µM; AID 798; P03951;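 active = inhibition of at least 40%; inactive = inhibition below 40%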;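 also: fluorescence of freed AMC excited at 355 nm; 0% = enzyme without compound and 100% = no enzyme blank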
KLK5 inh = kallikrein 5 (human) inhibition; Q9Y337; recombinant hK5, fluorogenic AMC substrate cleavage; inhibition, % at 5 µM; 210,000 compounds, 0.59% hits; AID 873;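 active = inhibition of 40% or more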;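 also: 0% = enzyme controls without compound and 100% = no-enzyme blanks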
Target sequence (Q9Y337 67-293 limits assumed): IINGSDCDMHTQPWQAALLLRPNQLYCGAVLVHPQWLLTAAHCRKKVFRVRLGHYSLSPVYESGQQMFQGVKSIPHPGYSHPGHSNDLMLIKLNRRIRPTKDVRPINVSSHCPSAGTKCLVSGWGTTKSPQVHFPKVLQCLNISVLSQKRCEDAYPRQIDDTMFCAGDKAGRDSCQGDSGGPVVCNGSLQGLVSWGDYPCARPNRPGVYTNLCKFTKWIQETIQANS
FXIIa inh 1536 = blocks human coagulation factor XIIa protease activity. P00748. 220,000 compounds, 0.3% hits. purified FXIIa, Boc-QGR-AMC fluorogenic substrate, 2 h. inhibition, % at 5 µM; in the data active = inhibition above about 40%;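 also: 0% = enzyme with no compound and 100% = blank without enzyme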
Furin inh = inhibitors of human furin. P09958. purified furin, fluorogenic substrate cleavage. inhibition, % at 20 µM or 30 µM. 220,000 compounds, 0.061% hits. AID 463115; in the data active = inhibition above about 25%
An asterisk follows results filed as active; . = no result given. Shown are actives, neighbours in structure and some others; about 1.1% of the full set was active somewhere.

SMILES	thrombin 1536	FXIa inh	KLK5 inh	FXIIa inh 1536	Furin inh
COCCCn1cn[nH]c1=S	-8	28	63*	22	-8
Cn1c(CNC(=O)Nc2ccccc2Cl)nnc1SCc1ccccc1	25	18	43*	17	-11
C#CCSc1nncn1C(=O)/C=C/c1ccccc1	90*	30	35	31	-21
O=C1Nc2cc(Cl)c(Cl)cc2N(O)N1c1ccc(Cl)c(Cl)c1	5	4	5	8	-14
COCCCNC(=O)c1c(N)n(-c2ccc3c(c2)OCO3)c2nc3ccccc3nc12	0	-9	105*	-11	-21
CC12CCC(C(=O)NC(c3ccccc3)c3ccccc3)(OC1=O)C2(C)C (stereo not given)	13	12	37	55*	-15
CCn1ncc(C2=NOC(C(=O)NCc3ccccc3)C2)c1C (stereo not given)	18	2	45*	16	-18
O=c1[nH]c2ccccc2nc1-c1ccccc1	11	19	112*	18	-2
O=C(Nc1ccccc1)N(CCN1CCOCC1)Cc1ccccc1F	-8	-11	-10	2	30*
Cn1cnnc1SCC(=O)Nc1ccc2c(c1)CCC2	3	16	-24	24	-13
CCn1ncc(C2=NOC(C(=O)Nc3c(C)n(C)n(-c4ccccc4)c3=O)C2)c1C (stereo not given)	39	5	60*	6	-15
N#C/C(=N\O)c1nc2ccccc2s1	35	30	43*	26	5
O=C(Nc1cc(C(F)(F)F)ccc1N1CCOCC1)C1Cc2ccccc2CN1C(=O)c1ccco1 (stereo not given)	-7	-4	0	10	-14
COCCCn1c(-c2ccc(Cl)cc2)n[nH]c1=S	4	0	-7	23	-14
Nc1ccnn1Cc1cccs1	22	8	79*	43*	-12
CCCCCSc1nnc(-c2cc(Br)ccc2N)c(=O)[nH]1	15	16	42*	27	-17
COC(=O)CON1C(=O)c2ccccc2C1=O	-9	0	-21	4	-13
c1ccc2c(-c3nnc4n3CCCCC4)cc(-c3ccncc3)nc2c1	45*	3	20	13	-9
COc1ccc(C(=O)Nc2ccccc2C(=O)O)cc1Cl	24	12	47*	28	3
CCOC(=O)c1c(C)nc2sc3c(=O)n(-c4ccc(C(C)=O)cc4)cnc3c2c1-c1ccc(OC)cc1	17	0	-24	5	-13
Nc1nncn1C(=O)CCc1ccccc1	56*	0	-1	9	15
CC(C)c1ccc(N(CC(=O)N/N=C/c2ccc(OC3CSC3)cc2)S(=O)(=O)c2ccccc2)cc1	59*	-11	22	-4	-5
C/C(=N\NC(=O)c1cc(-c2ccncc2)nc2ccccc12)c1ccc(OC(F)F)cc1	-16	-5	-7	4	-24
N/C(=N\OC(=O)c1cccc(Cl)c1)c1cccnc1	47*	-2	-1	13	-13
CCOC(=O)c1ccc(NC(=O)c2nc[nH]c2C(=O)N[C@@H](CC(C)C)C(=O)OCc2ccccc2)cc1	-6	-4	-4	3	-11
SMILES	thrombin 1536	FXIa inh	KLK5 inh	FXIIa inh 1536	Furin inh
CCCNC(=O)CSc1nc2[nH]ncc2c(=O)[nH]1	-1	-5	-14	0	-16
CCOC(=O)C(CC)n1nc(C)n2c(cc3occc32)c1=O (stereo not given)	5	6	-2	14	-13
COc1cc(Cl)c(S(=O)(=O)N2CCOCC2)cc1Cl	2	-18	3	-13	-20
CC1CCCCN1C(=O)CCS(=O)(=O)c1cccc2nonc12 (stereo not given)	-1	1	3	14	-13
CC(C)COc1ccc2[nH]c3c(c2c1)CCCC3=O	2	2	-1	14	-25
Cc1ccc(S(=O)(=O)CCC(=O)OCc2ccc(Cl)cc2)cc1	18	16	53*	29	-5
Cn1c(=O)c2cc(NC(=O)c3ccccc3Cl)c(=O)oc2n(C)c1=O	80*	34	-8	24	-8
COCCCNC(CC(=O)Nc1ccccc1C(=O)OC)C(=O)O (stereo not given)	.	.	.	.	28*
NC(=O)c1ccc2c(=O)n3c(-c4cccs4)csc3nc2c1	-2	3	1	11	-23
COc1cccc(CN2CCN(Cc3ccc(OC)c(OC)c3)CC2CCO)c1 (stereo not given)	-1	0	.	6	-17
